# Source: ChEMBL document CHEMBL5058577, “EUbOPEN Chemogenomics Library 2 (Multiplex)” (2022)
# System: U2OS
# Assay: Multiplex assay against U2OS
# Assay type: toxicity, cell-based
# Settings: human
# How it was run: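 Cells were classed with CellPathfinder machine-learning gating, first as Hoechst high-intensity objects or normal cells, then (normal cells) as healthy, pyknosed or fragmented nuclei, and finally (pyknosed cells) as mitotic or apoptotic. Staining of live cells at seeding used Hoechst33342, BioTracker Green Microtubule Cytoskeleton Dye, MitoTracker Red and Annexin V Alexa Fluor 680, with imaging on a CQ1 microscope at 37°C and 5% CO2 after compound addition. Tubulin, mitochondrial-mass and membrane-permeability phenotypes are per cents of healthy-nucleus cells.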
# [1] = 12 h, 1 µM, compound concentration 1 uM, replicate 1
# [2] = 12 h, 1 µM, compound concentration 1 uM, replicate 2
# [3] = 12 h, 10 µM, compound concentration 10 uM, replicate 1
# [4] = 12 h, 10 µM, compound concentration 10 uM, replicate 2
# [5] = 24 h, 1 µM, compound concentration 1 uM, replicate 1
# [6] = 24 h, 1 µM, compound concentration 1 uM, replicate 2
# [7] = 24 h, 10 µM, compound concentration 10 uM, replicate 1
# [8] = 24 h, 10 µM, compound concentration 10 uM, replicate 2
# [9] = 48 h, 1 µM, compound concentration 1 uM, replicate 1
# [10] = 48 h, 1 µM, compound concentration 1 uM, replicate 2
# [11] = 48 h, 10 µM, compound concentration 10 uM, replicate 1
# [12] = 48 h, 10 µM, compound concentration 10 uM, replicate 2
smiles,measurement,setting,value
O=c1nc2[nH]c3ccccc3nc-2c(=O)[nH]1 [ALLOXAZINE],Population Apoptotic (%),[1],70%
same,Population Fragmented Nuclei (%),[1],25%
same,Population Healthy Nuclei (%),[1],61%
same,Population Hoechst High Intensity Objects (%),[1],2%
same,Population Membrane Permeable-Phenotype (%),[1],5%
same,Population Mitochondria Different-Phenotype (%),[1],0%
same,Population Mitotic Cells (%),[1],29%
same,Population Normal (%),[1],97%
same,Population Pyknosed Nuclei (%),[1],12%
same,Population Tubulin-Different-Phenotype (%),[1],3%
same,Total Cell Count,[1],195
same,Population Apoptotic (%),[2],75%
same,Population Fragmented Nuclei (%),[2],15%
same,Population Healthy Nuclei (%),[2],74%
same,Population Mitochondria Different-Phenotype (%),[2],5%
same,Population Mitotic Cells (%),[2],25%
same,Population Pyknosed Nuclei (%),[2],10%
same,Total Cell Count,[2],122
same,Population Apoptotic (%),[3],86%
same,Population Fragmented Nuclei (%),[3],33%
same,Population Healthy Nuclei (%),[3],59%
same,Population Hoechst High Intensity Objects (%),[3],0%
same,Population Membrane Permeable-Phenotype (%),[3],7%
same,Population Mitochondria Different-Phenotype (%),[3],0%
same,Population Mitotic Cells (%),[3],13%
same,Population Normal (%),[3],99%
same,Population Pyknosed Nuclei (%),[3],7%
same,Population Tubulin-Different-Phenotype (%),[3],1%
same,Total Cell Count,[3],212
same,Population Apoptotic (%),[4],88%
same,Population Fragmented Nuclei (%),[4],13%
same,Population Healthy Nuclei (%),[4],78%
same,Population Hoechst High Intensity Objects (%),[4],1%
same,Population Mitochondria Different-Phenotype (%),[4],5%
same,Population Mitotic Cells (%),[4],11%
same,Population Normal (%),[4],98%
same,Population Tubulin-Different-Phenotype (%),[4],3%
same,Total Cell Count,[4],119
same,Population Apoptotic (%),[5],73%
same,Population Fragmented Nuclei (%),[5],24%
same,Population Healthy Nuclei (%),[5],66%
same,Population Hoechst High Intensity Objects (%),[5],1%
same,Population Membrane Permeable-Phenotype (%),[5],4%
same,Population Mitochondria Different-Phenotype (%),[5],1%
same,Population Mitotic Cells (%),[5],26%
same,Population Normal (%),[5],98%
same,Population Pyknosed Nuclei (%),[5],8%
same,Population Tubulin-Different-Phenotype (%),[5],2%
same,Total Cell Count,[5],261
same,Population Apoptotic (%),[6],57%
same,Population Fragmented Nuclei (%),[6],16%
same,Population Healthy Nuclei (%),[6],74%
same,Population Hoechst High Intensity Objects (%),[6],2%
same,Population Membrane Permeable-Phenotype (%),[6],5%
same,Population Mitochondria Different-Phenotype (%),[6],5%
same,Population Mitotic Cells (%),[6],42%
same,Population Normal (%),[6],97%
same,Population Pyknosed Nuclei (%),[6],9%
same,Total Cell Count,[6],146
same,Population Apoptotic (%),[7],78%
same,Population Fragmented Nuclei (%),[7],30%
same,Population Healthy Nuclei (%),[7],61%
same,Population Hoechst High Intensity Objects (%),[7],0%
same,Population Membrane Permeable-Phenotype (%),[7],8%
same,Population Mitochondria Different-Phenotype (%),[7],2%
same,Population Mitotic Cells (%),[7],21%
same,Population Normal (%),[7],99%
same,Population Pyknosed Nuclei (%),[7],8%
same,Population Tubulin-Different-Phenotype (%),[7],2%
same,Total Cell Count,[7],237
same,Population Apoptotic (%),[8],75%
same,Population Fragmented Nuclei (%),[8],16%
same,Population Healthy Nuclei (%),[8],80%
same,Population Hoechst High Intensity Objects (%),[8],2%
same,Population Membrane Permeable-Phenotype (%),[8],5%
same,Population Mitochondria Different-Phenotype (%),[8],4%
same,Population Mitotic Cells (%),[8],25%
same,Population Normal (%),[8],97%
same,Population Pyknosed Nuclei (%),[8],2%
same,Population Tubulin-Different-Phenotype (%),[8],3%
same,Total Cell Count,[8],148
same,Population Apoptotic (%),[9],84%
same,Population Fragmented Nuclei (%),[9],19%
same,Population Healthy Nuclei (%),[9],71%
same,Population Hoechst High Intensity Objects (%),[9],1%
same,Population Membrane Permeable-Phenotype (%),[9],1%
same,Population Mitochondria Different-Phenotype (%),[9],1%
same,Population Mitotic Cells (%),[9],15%
same,Population Normal (%),[9],98%
same,Population Pyknosed Nuclei (%),[9],9%
same,Population Tubulin-Different-Phenotype (%),[9],1%
same,Total Cell Count,[9],362
same,Population Apoptotic (%),[10],76%
same,Population Fragmented Nuclei (%),[10],18%
same,Population Healthy Nuclei (%),[10],72%
same,Population Hoechst High Intensity Objects (%),[10],6%
same,Population Membrane Permeable-Phenotype (%),[10],4%
same,Population Mitochondria Different-Phenotype (%),[10],2%
same,Population Mitotic Cells (%),[10],23%
same,Population Normal (%),[10],93%
same,Population Pyknosed Nuclei (%),[10],8%
same,Population Tubulin-Different-Phenotype (%),[10],2%
same,Total Cell Count,[10],207
same,Population Apoptotic (%),[11],90%
same,Population Fragmented Nuclei (%),[11],26%
same,Population Healthy Nuclei (%),[11],66%
same,Population Hoechst High Intensity Objects (%),[11],1%
same,Population Membrane Permeable-Phenotype (%),[11],5%
same,Population Mitochondria Different-Phenotype (%),[11],1%
same,Population Mitotic Cells (%),[11],9%
same,Population Normal (%),[11],98%
same,Population Pyknosed Nuclei (%),[11],6%
same,Population Tubulin-Different-Phenotype (%),[11],2%
same,Total Cell Count,[11],321
same,Population Apoptotic (%),[12],76%
same,Population Fragmented Nuclei (%),[12],12%
same,Population Healthy Nuclei (%),[12],79%
same,Population Membrane Permeable-Phenotype (%),[12],3%
same,Population Mitotic Cells (%),[12],23%
same,Population Pyknosed Nuclei (%),[12],8%
same,Total Cell Count,[12],210
